From ChEMBL document CHEMBL1123325, “Isomer-dependent cytostatic activity of bis(1-aziridinyl)cyclophosphazenes” (1986)

Legend:
Format in all cases: functional
[1] = system: L1210; assay: In vitro inhibition dose (cytostatic activity) in L1210 mouse leukemia cells
[2] = system: L5178Y; assay: In vitro lowest active dose (LAD) in L5178Y mouse lymphoma cells
[3] = system: L1210; assay: Tested in vivo for 50% lethal dose in L1210 mouse leukemia cells
[4] = system: Mus musculus; assay: Compound was tested for percent median survival time of drug-treated mice over that of untreated control mice at dose of 90 mg/kg
Summary of the method: (§1)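 10^5 L1210 leukemia cells from in vitro suspension culture were injected into male (BALB/c × DBA/2)F1 (CDF1) mice as intraperitoneal leukemia. Dosing began 24 h later, with 5 mice per dose and 10 untreated controls. Survival times were recorded. The value is the median survival time of treated mice as a percent of untreated controls (T/C%), with 60-day long-term survivors noted.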

[5] = system: Mus musculus; assay: Compound was tested for percent median survival time of drug-treated mice over that of untreated control mice at dose of 110 mg/kg; summary of the method: as §1
[6] = system: Mus musculus; assay: Compound was tested for percent median survival time of drug-treated mice over that of untreated control mice at dose of 900 mg/kg; summary of the method: as §1
[7] = system: Mus musculus; assay: Compound was tested for percent median survival time of drug-treated mice over that of untreated control mice at dose of 600 mg/kg; summary of the method: as §1
[8] = system: Mus musculus; assay: Compound was tested for percent median survival time of drug-treated mice over that of untreated control mice at dose of 300 mg/kg; summary of the method: as §1
[9] = system: Mus musculus; assay: Compound was tested for percent median survival time of drug-treated mice over that of untreated control mice at dose of 350 mg/kg; summary of the method: as §1
[10] = system: Mus musculus; assay: Compound was tested for percent median survival time of drug-treated mice over that of untreated control mice at dose of 80 mg/kg; summary of the method: as §1
[11] = system: Mus musculus; assay: Tested for percent median survival time of drug-treated mice over that of untreated control mice at dose of 40 mg/kg; summary of the method: as §1
[12] = system: Mus musculus; assay: Compound was tested for percent median survival time of drug-treated mice over that of untreated control mice at dose of 100 mg/kg; summary of the method: as §1
[13] = system: Mus musculus; assay: Compound was tested for percent median survival time of drug-treated mice over that of untreated control mice at dose of 60 mg/kg; summary of the method: as §1
[14] = system: Mus musculus; assay: Compound was tested for percent median survival time of drug-treated mice over that of untreated control mice at dose of 160 mg/kg; summary of the method: as §1
[15] = system: Mus musculus; assay: Compound was tested for percent median survival time of drug-treated mice over that of untreated control mice at dose of 120 mg/kg; summary of the method: as §1
[16] = system: Mus musculus; assay: Tested for percent median survival time of drug-treated mice over that of untreated control mice at dose of 200 mg/kg; summary of the method: as §1
[17] = system: Mus musculus; assay: Compound was tested for percent median survival time of drug-treated mice over that of untreated control mice at dose of 150 mg/kg; summary of the method: as §1
[18] = system: Mus musculus; assay: Compound was tested for percent median survival time of drug-treated mice over that of untreated control mice at dose of 800 mg/kg; summary of the method: as §1
[19] = system: Mus musculus; assay: Compound was tested for percent median survival time of drug-treated mice over that of untreated control mice at dose of 400 mg/kg; summary of the method: as §1
[20] = system: Mus musculus; assay: Compound was tested for percent median survival time of drug-treated mice over that of untreated control mice at dose of 70 mg/kg; summary of the method: as §1
[21] = system: Mus musculus; assay: Compound was tested for percent median survival time of drug-treated mice over that of untreated control mice at dose of 20 mg/kg; summary of the method: as §1
[22] = system: Mus musculus; assay: Compound was tested for percent median survival time of drug-treated mice over that of untreated control mice at dose of 180 mg/kg; summary of the method: as §1
[23] = system: Mus musculus; assay: Compound was tested for percent median survival time of drug-treated mice over that of untreated control mice at dose of 140 mg/kg; summary of the method: as §1
[24] = system: Mus musculus; assay: Compound was tested for percent median survival time of drug-treated mice over that of untreated control mice at dose of 30 mg/kg; summary of the method: as §1
[25] = system: Mus musculus; assay: Compound was tested for percent median survival time of drug-treated mice over that of untreated control mice at dose of 50 mg/kg; summary of the method: as §1

| Structure (SMILES) | ID50 [1] | LAD [2] | LD50 [3] | further results |
| --- | --- | --- | --- | --- |
| C1CN(P2(N3CCOCC3)=N[P@](N3CCOCC3)(N3CC3)=N[P@](N3CCOCC3)(N3CC3)=N2)CCO1 | 3.35e-05 M l-1 | 6e-05 M l-1 | – | – |
| CN(C)P1(N(C)C)=NP(N(C)C)(N(C)C)=NP(N2CC2)(N2CC2)=N1 | 1.95e-05 M l-1 | 2e-05 M l-1 | – | – |
| C1CCN([P@@]2(N3CC3)=NP(N3CC3)(N3CC3)=N[P@@](N3CCCCC3)(N3CC3)=N2)CC1 | 2.1e-06 M l-1 | – | 140 mg/kg | T/C [4]: 167%; T/C [5]: 189% |
| CNP1(NC)=NP(NC)(NC)=NP(NC)(N2CC2)=N1 (centres undefined) | >0.00025 M l-1 | 0.0002 M l-1 | 800 mg/kg | T/C [6]: 225%; T/C [7]: 175% |
| C1CN(P2(N3CCOCC3)=NP(N3CC3)(N3CC3)=NP(N3CC3)(N3CC3)=N2)CCO1 | 5.8e-06 M l-1 | – | 400 mg/kg | T/C [8]: 175%; T/C [9]: 200% |
| CNP1(NC)=NP(NC)(NC)=N[P@@](NC)(N2CC2)=N[P@](NC)(N2CC2)=N1 | 1.8e-06 M l-1 | 2e-06 M l-1 | 100 mg/kg | T/C [10]: 263%; T/C [11]: 238%; T/C [12]: 213%; T/C [13]: 275% |
| CN(C)P1(N(C)C)=N[P@](N(C)C)(N2CC2)=NP(N(C)C)(N(C)C)=N[P@@](N(C)C)(N2CC2)=N1 | 7.5e-06 M l-1 | 1e-06 M l-1 | 150 mg/kg | T/C [14]: <100%; T/C [15]: 125% |
| C1CN(P2(N3CCOCC3)=N[P@](N3CCOCC3)(N3CC3)=N[P@@](N3CCOCC3)(N3CC3)=N2)CCO1 | 2.47e-05 M l-1 | 3e-05 M l-1 | 800 mg/kg | T/C [6]: 163%; T/C [7]: 163% |
| C1CCN(P2(N3CCCC3)=NP(N3CC3)(N3CC3)=NP(N3CC3)(N3CC3)=N2)C1 | 2.7e-06 M l-1 | – | 220 mg/kg | T/C [14]: 178%; T/C [16]: 211% |
| CN(C)P1(N(C)C)=NP(N(C)C)(N(C)C)=NP(N(C)C)(N2CC2)=N1 (centres undefined) | >0.00025 M l-1 | >0.0003 M l-1 | – | – |
| C1CCN(P2(N3CCCC3)=N[P@](N3CCCC3)(N3CC3)=N[P@](N3CCCC3)(N3CC3)=N2)C1 | 6.7e-06 M l-1 | 1e-06 M l-1 | – | – |
| CNP1(NC)=NP(NC)(NC)=NP(NC)(N2CC2)=NP(NC)(NC)=N1 (centres undefined) | 5.69e-05 M l-1 | 0.00015 M l-1 | – | – |
| C1CN(P2(N3CCOCC3)=NP(N3CCOCC3)(N3CCOCC3)=NP(N3CCOCC3)(N3CC3)=N2)CCO1 (centres undefined) | >0.00025 M l-1 | >0.0003 M l-1 | – | – |
| CNP1(NC)=N[P@](NC)(N2CC2)=N[P@](NC)(N2CC2)=N1 | 5e-06 M l-1 | 1e-06 M l-1 | 70 mg/kg | T/C [10]: 175%; T/C [11]: 250%; T/C [13]: 275% |
| CCOC(=O)CNP1(NCC(=O)OCC)=NP(N2CC2)(N2CC2)=NP(N2CC2)(N2CC2)=N1 | 7.2e-06 M l-1 | – | 170 mg/kg | T/C [15]: 125%; T/C [17]: <100% |
| CNP1(NC)=NP(NC)(NC)=NP(N2CC2)(N2CC2)=N1 | 2.78e-05 M l-1 | 8e-06 M l-1 | 600 mg/kg | T/C [18]: 188%; T/C [19]: 163%; T/C [7]: 150% |
| CNP1(NC)=N[P@@](NC)(N2CC2)=NP(NC)(NC)=N[P@@](NC)(N2CC2)=N1 | 4.6e-06 M l-1 | 5e-07 M l-1 | 200 mg/kg | T/C [16]: 213%; T/C [17]: 200% |
| CN(C)P1(N(C)C)=N[P@](N(C)C)(N2CC2)=NP(N(C)C)(N(C)C)=N[P@](N(C)C)(N2CC2)=N1 | 5.5e-06 M l-1 | 4e-06 M l-1 | – | – |

| Structure (SMILES) | ID50 [1] | LAD [2] | LD50 [3] | further results |
| --- | --- | --- | --- | --- |
| C1CCN(P2(N3CCCC3)=NP(N3CCCC3)(N3CCCC3)=NP(N3CC3)(N3CC3)=N2)C1 | 1.86e-05 M l-1 | 4e-06 M l-1 | – | – |
| C1CCN(P2(N3CC3)=NP(N3CC3)(N3CC3)=NP(N3CC3)(N3CC3)=N2)CC1 (centres undefined) | 1.5e-06 M l-1 | – | 80 mg/kg | T/C [13]: 175%; T/C [20]: 213% |
| C1CN([P@@]2(N3CC3)=NP(N3CC3)(N3CC3)=N[P@@](N3CCOCC3)(N3CC3)=N2)CCO1 | 4.7e-06 M l-1 | – | 250 mg/kg | T/C [14]: 213%; T/C [16]: 200% |
| C1CN(P2(N3CCOCC3)=NP(N3CCOCC3)(N3CCOCC3)=NP(N3CC3)(N3CC3)=N2)CCO1 | 0.00013 M l-1 | 0.00012 M l-1 | – | – |
| C1CCN(P2(N3CCCC3)=N[P@@](N3CCCC3)(N3CC3)=N[P@](N3CCCC3)(N3CC3)=N2)C1 | 4.8e-06 M l-1 | 1e-06 M l-1 | – | – |
| CN(C)P1(N(C)C)=NP(N(C)C)(N(C)C)=N[P@@](N(C)C)(N2CC2)=N[P@](N(C)C)(N2CC2)=N1 | 6.6e-06 M l-1 | 2e-06 M l-1 | – | – |
| C1CN1P1(N2CC2)=NP(N2CC2)(N2CC2)=NP(N2CC2)(N2CC2)=N1 | 2e-06 M l-1 | – | 50 mg/kg | T/C [21]: 200%; T/C [11]: 163% |
| C1CCN(P2(N3CCCCC3)=NP(N3CC3)(N3CC3)=NP(N3CC3)(N3CC3)=N2)CC1 | 3.6e-06 M l-1 | – | 250 mg/kg | T/C [16]: 156% |
| CN(C)P1(N(C)C)=NP(N(C)C)(N(C)C)=NP(N(C)C)(N2CC2)=NP(N(C)C)(N(C)C)=N1 (centres undefined) | 1.21e-05 M l-1 | 6.4e-05 M l-1 | – | – |
| C1CCN(P2(N3CCCC3)=NP(N3CCCC3)(N3CCCC3)=NP(N3CCCC3)(N3CC3)=N2)C1 (centres undefined) | 4.43e-05 M l-1 | 1.2e-05 M l-1 | – | – |
| CN(C)P1(N(C)C)=N[P@](N(C)C)(N2CC2)=N[P@](N(C)C)(N2CC2)=N1 | 7.3e-06 M l-1 | 5e-07 M l-1 | – | – |
| CNP1(NC)=N[P@](NC)(N2CC2)=NP(NC)(NC)=N[P@@](NC)(N2CC2)=N1 | 4.6e-06 M l-1 | 5e-07 M l-1 | 200 mg/kg | T/C [22]: 311%; T/C [12]: 244%; T/C [20]: 289%; T/C [23]: 333% |
| CN(C)P1(N(C)C)=NP(N(C)C)(N(C)C)=NP(N2CC2)(N2CC2)=NP(N(C)C)(N(C)C)=N1 | 1.19e-05 M l-1 | 2e-06 M l-1 | – | – |
| CN[P@@]1(N)=NP(N2CC2)(N2CC2)=N[P@](N)(NC)=N1 | 5.05e-05 M l-1 | 8e-06 M l-1 | – | – |
| CN(C)P1(N(C)C)=N[P@@](N(C)C)(N2CC2)=N[P@](N(C)C)(N2CC2)=N1 | 2.9e-06 M l-1 | 5e-07 M l-1 | – | – |
| CNP1(NC)=NP(NC)(NC)=NP(N2CC2)(N2CC2)=NP(NC)(NC)=N1 | 6.5e-06 M l-1 | 1.8e-05 M l-1 | – | – |
| CNP1(NC)=N[P@@](NC)(N2CC2)=N[P@](NC)(N2CC2)=N1 | 3.3e-06 M l-1 | 1e-06 M l-1 | 50 mg/kg | T/C [24]: 200%; T/C [11]: 222%; T/C [25]: 289% |
